Reference: paper PMC5559291 (Journal of the American Chemical Society, 2015)
Like-named read-outs stand apart in the source and are kept apart here.

Tests used:
[1] = ref 7c, 7d, cited from earlier work
[2] = typical values; cited from earlier work
[3] = Size exclusion chromatography; type: physicochemical; settings: protofibril sample; SEC deemed unreliable by the authors
How it was run: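 Superose 6 10/300 GL column (Vc = 24 ml); 50 μl Aβ40 sample injected and eluted at 0.5 ml/min. The column was equilibrated in either 10 mM sodium phosphate (pH 7.4) or 20 mM NaOH, with or without 150 mM NaCl. Apparent molecular weight was read from elution volume.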

[4] = Sedimentation velocity; type: physicochemical
[5] = Persistence of Aβ40 protofibrils in quiescent solution; type: physicochemical
[6] = type: physicochemical; settings: from sedimentation velocity on diluted samples
How it was run: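 Diluted neutral-pH and protofibril Aβ40 samples were loaded into 12 mm path-length cells, equilibrated 2 h at 20.0° C, and spun at 20,000-50,000 rpm. Detection used absorbance at 280 nm and Rayleigh interference. Data were analysed as continuous c(s) distributions of Lamm equation solutions with maximum-entropy regularization, and sedimentation coefficients were corrected to 20° C water.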

[7] = type: physicochemical
[8] = 37° C; cited from earlier work
[9] = protofibril sample, 2.0 mM Aβ40

Substance | incubation time for evolution of spherical assemblies to mature fibrils ([1]; TEM, without sonication or agitation) | size of long-lived spherical assemblies ([1]; formed at 4° C, pH 7.4, 100 μM peptide) | quasi-equilibrium solubility of mature fibrils [2] | apparent molecular weight of a large fraction of material [3] | apparent molar mass of slowly sedimenting species ([4]; neutral pH sample, 2.0 mM Aβ40) | estimated molar masses of aggregates ([4]; neutral pH sample, 2.0 mM Aβ40) | sedimentation coefficients of aggregates (broadly distributed around) ([4]; neutral pH sample, 2.0 mM Aβ40) | aggregates as fraction of the loading signal ([4]; neutral pH sample, 2.0 mM Aβ40, pH 7.5) | sedimentation coefficient of slowly sedimenting species ([4]; neutral pH sample, 2.0 mM Aβ40, remaining material) | apparent molar masses of rapidly sedimenting species [4, 9] | fraction of material consisting of rapidly sedimenting species [4, 9] | stability of protofibrils ([5]; quiescent solutions at pH 7.5, TEM) | persistence of protofibrils ([5]; room temperature, without sonication or agitation of the Aβ40 solution) | quasi-equilibrium solubility of Aβ40 assemblies ([6]; neutral pH sample) | quasi-equilibrium solubility of Aβ40 assemblies ([6]; protofibril sample) | monomeric fraction ([7]; high pH samples) | fraction of protofibrillar assemblies ([7]; protofibril samples) | time for subsequent conversion to fibrils [8]
Aβ40: 40-residue amyloid-β peptide, made by FMOC solid-phase synthesis | more than 50 h | ~650 kDa | less than 1 μM | greater than 1 MDa | 4.7 kDa | around 0.4 MDa | around 11 S | approximately 75% | ~0.6 S | roughly 10 MDa | approximately 95% | stable for at least several weeks | at least 20 days | greater than 10 μM | greater than 10 μM | > 90% | > 90% | 
Aβ42: 42-residue amyloid-β peptide; literature results only |  |  |  |  |  |  |  |  |  |  |  |  |  |  |  |  |  | ≤ 12 days
